The source of these data is paper PMC7862734 (Investigative Ophthalmology & Visual Science, 2021).

*: point of attachment. Biotin = O=C1N[C@H]2[C@H](CS[C@H]2CCCCC(=O)*)N1 A value given as a limit tells only on which side of the number the result lay.

For series [1], the target named is cytosolic kinase domain of PDGFRβ (Homo sapiens, UniProt P09619). Briefly: SPR. It is filed as binding. Conditions: protein up to 200 nM, HBS-EP, 25°C.
Series [2] has as its target cytosolic kinase domain of PDGFRα (Homo sapiens, UniProt P16234). The series can be described thus: SPR. It is filed as binding. Conditions: protein up to 200 nM, HBS-EP, 25°C.
In series [3] the target is cytosolic kinase domain of EGFR (Homo sapiens, UniProt P00533). Briefly: SPR. The conditions noted are these: protein up to 200 nM, HBS-EP, 25°C. It counts as binding.
Series [4] deals with VEGFR2 (Homo sapiens, UniProt P35968). The series can be described thus: Pull-down assay from HUVEC lysate, Western blotting. It counts as binding. The conditions noted are these: biotin-peptide on streptavidin beads. A digest of the protocol: (§1)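 HUVEC at passage 3–6 grown in EGM2 and lysed. Lysate incubated with biotinylated test or control peptide captured on streptavidin beads. After washing, bound proteins and lysate input were immunoblotted with antibodies to VEGFR2 and Centaurin A.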
Chain of VEGFR2 (P35968 20-1356): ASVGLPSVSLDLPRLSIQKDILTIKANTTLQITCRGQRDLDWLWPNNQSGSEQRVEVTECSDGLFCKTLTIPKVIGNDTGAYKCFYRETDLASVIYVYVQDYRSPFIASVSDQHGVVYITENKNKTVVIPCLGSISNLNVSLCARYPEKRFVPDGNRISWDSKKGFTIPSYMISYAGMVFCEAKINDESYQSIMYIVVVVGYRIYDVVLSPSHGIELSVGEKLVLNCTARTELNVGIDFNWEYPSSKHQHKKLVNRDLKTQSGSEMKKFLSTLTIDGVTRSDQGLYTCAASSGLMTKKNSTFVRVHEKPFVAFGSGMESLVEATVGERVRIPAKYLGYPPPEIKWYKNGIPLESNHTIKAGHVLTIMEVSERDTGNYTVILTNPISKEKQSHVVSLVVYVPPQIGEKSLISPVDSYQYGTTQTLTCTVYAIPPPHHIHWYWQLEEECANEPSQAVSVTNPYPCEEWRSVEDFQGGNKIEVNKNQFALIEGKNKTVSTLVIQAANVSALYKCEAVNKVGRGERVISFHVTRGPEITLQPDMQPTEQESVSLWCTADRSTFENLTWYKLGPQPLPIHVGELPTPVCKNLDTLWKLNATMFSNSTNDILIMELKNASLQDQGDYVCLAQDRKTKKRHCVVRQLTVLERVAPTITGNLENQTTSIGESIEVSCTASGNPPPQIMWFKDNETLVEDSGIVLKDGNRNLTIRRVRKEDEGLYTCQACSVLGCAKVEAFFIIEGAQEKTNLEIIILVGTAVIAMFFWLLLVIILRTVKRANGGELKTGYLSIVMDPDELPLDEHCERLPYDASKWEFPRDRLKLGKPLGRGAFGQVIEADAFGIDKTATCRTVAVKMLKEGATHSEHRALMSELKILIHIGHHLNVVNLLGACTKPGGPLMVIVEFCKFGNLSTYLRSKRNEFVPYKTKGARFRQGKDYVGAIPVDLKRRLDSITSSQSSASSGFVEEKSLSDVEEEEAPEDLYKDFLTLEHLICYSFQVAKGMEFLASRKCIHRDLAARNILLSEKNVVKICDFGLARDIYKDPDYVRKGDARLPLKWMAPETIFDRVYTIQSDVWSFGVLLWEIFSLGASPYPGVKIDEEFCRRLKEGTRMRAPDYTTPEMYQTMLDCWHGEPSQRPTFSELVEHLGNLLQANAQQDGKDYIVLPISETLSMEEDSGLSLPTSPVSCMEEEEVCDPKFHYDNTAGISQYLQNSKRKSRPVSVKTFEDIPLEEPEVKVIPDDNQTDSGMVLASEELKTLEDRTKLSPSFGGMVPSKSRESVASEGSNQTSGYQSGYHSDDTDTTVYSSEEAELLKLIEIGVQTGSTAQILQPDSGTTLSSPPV
A general note: Immunoblotting shows a protein as a band on a membrane.

Series [5] addresses T1, Centaurin alpha (CentA) (Homo sapiens, UniProt O75689).
T1 sequence (O75689 1-374): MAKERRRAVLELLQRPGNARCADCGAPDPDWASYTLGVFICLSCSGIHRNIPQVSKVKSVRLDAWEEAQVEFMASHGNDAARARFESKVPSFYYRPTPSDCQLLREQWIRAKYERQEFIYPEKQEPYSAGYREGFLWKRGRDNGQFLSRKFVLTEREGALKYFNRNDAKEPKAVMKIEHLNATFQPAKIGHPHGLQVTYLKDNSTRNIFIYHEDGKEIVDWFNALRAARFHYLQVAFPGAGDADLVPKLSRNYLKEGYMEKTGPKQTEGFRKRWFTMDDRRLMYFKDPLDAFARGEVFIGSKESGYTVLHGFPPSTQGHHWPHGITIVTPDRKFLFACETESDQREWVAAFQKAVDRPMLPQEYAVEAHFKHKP
Described as above. Conditions: biotin-peptide on streptavidin beads. It counts as binding. A digest of the protocol:
as §1

Series [6] relates to laser-induced CNV in C57BL/6 mice. The series can be described thus: Laser-induced choroidal neovascularization. It counts as in vivo, mouse. A digest of the protocol:
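C57BL/6 mice (7 weeks). Four 532 nm laser burns per mouse (200–355 mW, 50 µm, 70 msec). Test compound given as a daily eye drop (2 or 5 µg/eye in 5 µL PBS, days 1–14 or days 7–14) or as an intravitreal injection after laser (0.5–10 µg in 2 µL PBS), against control peptide or PBS. Day-14 OCT cross-section and ILB4-stained choroidal flat-mount area, averaged per mouse.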

A short description of series [7]: Biodistribution after eye drop, cryosection stained with Alexa 488-streptavidin. It is filed as in vivo, mouse. Conditions: eye drop 5 µg/eye, C57BL/6, time points 10 minutes, 30 minutes, 1 hour, 2 hours, streptavidin staining.
The conditions of series [8]: intravitreal, human eyes; cited from earlier work.
Series [9] concerns the target Kinesin-derived angiogenesis inhibitor (KAI), biotinylated (human) (UniProt Q9NQT8). The series can be described thus: SPR. A general note: SPR reads the build-up and loss of mass on a sensor chip optically.
Series [10] concerns the target recombinant cytosolic domain (789-1356 aa) of VEGFR2 (UniProt P35968 789-1356). The series can be described thus: SPR.

Chain of cytosolic kinase domain of PDGFRα (P16234 550-1089 limits assumed): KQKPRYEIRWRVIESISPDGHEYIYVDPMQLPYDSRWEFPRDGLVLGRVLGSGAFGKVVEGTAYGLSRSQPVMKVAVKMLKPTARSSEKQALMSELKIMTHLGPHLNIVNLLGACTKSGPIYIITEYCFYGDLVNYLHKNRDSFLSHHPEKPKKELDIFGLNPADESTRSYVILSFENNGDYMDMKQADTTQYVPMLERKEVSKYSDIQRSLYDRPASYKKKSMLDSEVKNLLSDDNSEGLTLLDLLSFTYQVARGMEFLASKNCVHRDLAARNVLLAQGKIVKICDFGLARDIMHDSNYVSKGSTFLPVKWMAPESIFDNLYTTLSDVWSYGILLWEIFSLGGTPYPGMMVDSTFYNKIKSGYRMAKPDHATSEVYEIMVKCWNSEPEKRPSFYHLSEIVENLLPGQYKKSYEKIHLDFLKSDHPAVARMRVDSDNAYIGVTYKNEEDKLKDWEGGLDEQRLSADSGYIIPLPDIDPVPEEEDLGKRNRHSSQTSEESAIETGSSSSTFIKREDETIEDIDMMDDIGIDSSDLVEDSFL
Chain of recombinant cytosolic domain (789-1356 aa) of VEGFR2 (P35968 789-1356): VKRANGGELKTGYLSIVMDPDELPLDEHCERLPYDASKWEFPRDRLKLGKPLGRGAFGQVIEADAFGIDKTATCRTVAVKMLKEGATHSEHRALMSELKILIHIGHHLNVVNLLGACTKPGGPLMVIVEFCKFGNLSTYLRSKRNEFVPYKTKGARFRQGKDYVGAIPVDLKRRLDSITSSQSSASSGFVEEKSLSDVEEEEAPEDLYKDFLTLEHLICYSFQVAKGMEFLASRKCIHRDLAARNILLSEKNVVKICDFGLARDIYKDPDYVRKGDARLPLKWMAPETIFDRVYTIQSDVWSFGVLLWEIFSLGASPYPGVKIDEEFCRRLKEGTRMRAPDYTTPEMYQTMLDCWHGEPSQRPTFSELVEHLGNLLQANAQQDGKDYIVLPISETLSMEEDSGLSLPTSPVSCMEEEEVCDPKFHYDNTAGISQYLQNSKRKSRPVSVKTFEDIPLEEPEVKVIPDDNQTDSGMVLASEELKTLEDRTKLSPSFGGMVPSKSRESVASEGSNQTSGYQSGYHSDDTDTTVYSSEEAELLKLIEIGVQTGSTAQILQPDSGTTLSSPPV
Chain of cytosolic kinase domain of PDGFRβ (P09619 554-1106 limits assumed): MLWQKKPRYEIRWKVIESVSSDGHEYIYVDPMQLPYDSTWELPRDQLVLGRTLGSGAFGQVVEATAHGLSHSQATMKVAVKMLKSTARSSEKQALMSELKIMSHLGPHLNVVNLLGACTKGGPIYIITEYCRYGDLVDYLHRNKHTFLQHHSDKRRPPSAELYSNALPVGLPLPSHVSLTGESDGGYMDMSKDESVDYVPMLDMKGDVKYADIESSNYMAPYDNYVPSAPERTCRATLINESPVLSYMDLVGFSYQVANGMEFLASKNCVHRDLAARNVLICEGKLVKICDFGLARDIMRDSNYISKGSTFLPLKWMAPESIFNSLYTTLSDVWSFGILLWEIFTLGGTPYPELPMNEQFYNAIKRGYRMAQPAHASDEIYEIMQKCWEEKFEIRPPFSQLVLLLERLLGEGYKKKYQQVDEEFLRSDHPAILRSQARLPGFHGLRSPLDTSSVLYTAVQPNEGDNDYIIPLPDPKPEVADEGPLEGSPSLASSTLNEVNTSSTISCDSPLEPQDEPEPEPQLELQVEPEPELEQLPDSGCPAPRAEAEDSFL

On to “KAI: 23 aa peptide, aa 1238-1260 of human KIF13B, minimum binding site to VEGFR2; biotinylated N-terminus, amidated C-terminus (Biotin-SRGTPVDERLFLIVRVTVQLSHP-NH2; SMILES CC[C@H](C)[C@H](NC(=O)[C@H](CC(C)C)NC(=O)[C@H](Cc1ccccc1)NC(=O)[C@H](CC(C)C)NC(=O)[C@H](CCCNC(=N)N)NC(=O)[C@H](CCC(=O)O)NC(=O)[C@H](CC(=O)O)NC(=O)[C@@H](NC(=O)[C@@H]1CCCN1C(=O)[C@@H](NC(=O)CNC(=O)[C@H](CCCNC(=N)N)NC(=O)[C@H](CO)NC(=O)CCCC[C@@H]1SC[C@@H]2NC(=O)N[C@@H]21)[C@@H](C)O)C(C)C)C(=O)N[C@H](C(=O)N[C@@H](CCCNC(=N)N)C(=O)N[C@H](C(=O)N[C@H](C(=O)N[C@H](C(=O)N[C@@H](CCC(N)=O)C(=O)N[C@@H](CC(C)C)C(=O)N[C@@H](CO)C(=O)N[C@@H](Cc1c[nH]cn1)C(=O)N1CCC[C@H]1C(N)=O)C(C)C)[C@@H](C)O)C(C)C)C(C)C)”, for which the “Binding of PDGFRβ to immobilized peptide (in words)” value in series [1] is recorded as “very weak binding”. In series [2], the “Binding of PDGFRα to immobilized peptide (in words)” value is “did not bind”. Also, the “Binding of EGFR to immobilized peptide (in words)” value in series [3] is “did not bind”. Also, the “Interaction with VEGFR2 in pull-down” value in [4] is reported as “interacts”. In addition, in series [5], the “Interaction with CentA in pull-down” value was “does not bind”. Moreover, the “Regression of developed CNV” value in [6] (eye drop 5 µg/eye daily from day 7 to day 14) is “effective to regress neovascularization”. For the same molecule, in [6] (eye drop 2∼5 µg/eye daily day 1 to day 14, 200 mW laser, day 14), the “Area of CNV measured by OCT (cross-section) vs ctrl” value was “significantly reduced”. The “Effect on CNV vs PBS (OCT and ILB4 staining)” value in series [6] (intravitreal injection 2 µg in 2 µL PBS after laser burn, 355 mW, C57BL/6, P = 0.045 (OCT), P = 0.034 (ILB4), one-way ANOVA) is “significantly inhibited”. The “Time at which peptide was detected in the retina and choroid” value in [7] stood at 30 min.
For the molecule bevacizumab, the Aqueous half-life in [8] was 236 h.
ranibizumab: in [8], the Aqueous half-life was 173 h.
“recombinant cytosolic domain of PDGFRB (domain or fragment)” came in with a Kd in series [9] above 200 nM.

B1: Kinesin-derived angiogenesis inhibitor (KAI), biotinylated (peptide, UniProt Q9NQT8 1238-1260, looked up)
peptide: Biotin-SRGTPVDERLFLIVRVTVQLSHP-NH2
SMILES: CC[C@H](C)[C@H](NC(=O)[C@H](CC(C)C)NC(=O)[C@H](Cc1ccccc1)NC(=O)[C@H](CC(C)C)NC(=O)[C@H](CCCNC(=N)N)NC(=O)[C@H](CCC(=O)O)NC(=O)[C@H](CC(=O)O)NC(=O)[C@@H](NC(=O)[C@@H]1CCCN1C(=O)[C@@H](NC(=O)CNC(=O)[C@H](CCCNC(=N)N)NC(=O)[C@H](CO)NC(=O)CCCC[C@@H]1SC[C@@H]2NC(=O)N[C@@H]21)[C@@H](C)O)C(C)C)C(=O)N[C@H](C(=O)N[C@@H](CCCNC(=N)N)C(=O)N[C@H](C(=O)N[C@H](C(=O)N[C@H](C(=O)N[C@@H](CCC(N)=O)C(=O)N[C@@H](CC(C)C)C(=O)N[C@@H](CO)C(=O)N[C@@H](Cc1c[nH]cn1)C(=O)N1CCC[C@H]1C(N)=O)C(C)C)[C@@H](C)O)C(C)C)C(C)C
Regarding B1, in [10], the dissociation constant (Kd) was 6.8 ± 0.6 nM.

The term Kd denotes a measure of binding affinity in units of concentration.
